# M4 ag: CHRM4 agonism in calcium assay; CHO-K1 hM4/Gqi5, Fluo-8 calcium fluorescence; vehicle 0%, full acetylcholine response 100%; activation, % at 3 µM; P08173; 0.14% of 360,000 active;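 active = activation above the run mean over all test wells plus 3 SD, cut at about 32% in these data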;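 note: peak over basal fluorescence ratio per well then scaled between controls; 0% = DMSO wells and 100% = acetylcholine at EC100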
# Target sequence (P08173 whole entry, looked up): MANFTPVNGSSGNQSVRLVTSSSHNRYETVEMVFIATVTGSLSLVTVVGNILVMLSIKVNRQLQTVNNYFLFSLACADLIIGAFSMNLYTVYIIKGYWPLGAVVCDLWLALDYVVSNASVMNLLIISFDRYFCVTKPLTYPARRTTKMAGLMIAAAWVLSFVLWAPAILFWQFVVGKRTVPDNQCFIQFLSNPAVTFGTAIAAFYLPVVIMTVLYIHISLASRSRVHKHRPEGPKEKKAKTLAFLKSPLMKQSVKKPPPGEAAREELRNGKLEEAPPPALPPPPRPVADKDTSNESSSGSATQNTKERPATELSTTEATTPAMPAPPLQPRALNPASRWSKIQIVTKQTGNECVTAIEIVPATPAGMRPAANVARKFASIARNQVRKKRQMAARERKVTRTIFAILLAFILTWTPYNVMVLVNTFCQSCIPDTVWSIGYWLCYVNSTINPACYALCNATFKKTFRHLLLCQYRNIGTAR
# M4 antag: antagonists of human muscarinic M4 receptor (CHRM4). CHO-hM4 cells, ACh EC80, Fluo-8 calcium fluorescence. inhibition, % at 3 µM. 0.73% of 360,000 active. AID 624125;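 active = inhibition above its plate's cutoff, the mean inhibition of sample wells plus 3 SD, cut at about 27% in these data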;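 note: 0% = acetylcholine EC80 with DMSO and 100% = DMSO without agonist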
# CHRM4 PAM: positive allosteric modulators of human muscarinic M4 receptor | P08173 | CHO-K1 hM4/Gqi5, Fluo-8 calcium fluorescence, ACh EC20; 0% = ACh EC20, 100% = maximal ACh | activation, % at 3 µM | 0.4% of 360,000 active | AID 624126;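 active = activation above its plate's cutoff, the mean activation of sample wells plus 3 SD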
# CHRM5 PAM: CHRM5 positive allosteric modulation; CHO-K1 hM5, Fluo-8 calcium, ACh EC20 PAM; 0% = ACh EC20, 100% = ACh EC100; 0.3% of 360,000 active; activation, % at 3 µM; P08912; AID 624038;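 active = activation above the run cutoff, the mean activation of all test compounds plus 3 SD, cut at about 18% in these data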
#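 Assay system: CHO-K1 hM5 cells / Incubation: Fluo-8 loading 80 min at 37 °C plus 30 min room temperature / Technique: Fluo-8 calcium dye fluorescence, kinetic read / Repeats: single replicate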
# M5 antag: CHRM5 antagonism in calcium assay; CHO-hM5 cells, Fluo-8 calcium fluorescence, ACh EC80; P08912; 0.59% of 360,000 active; inhibition, % at 3 µM; AID 624040;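 active = inhibition above a per-plate cutoff, the mean of that plate's test compounds plus 3 SD, cut at about 27% in these data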;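 note: 0% = acetylcholine EC80 with DMSO and 100% = DMSO without agonist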
# CHRM5 agonist: CHRM5 agonism in calcium assay | P08912 | activation, % at 3 µM | CHO-K1 hM5 cells, Fluo-8 calcium fluorescence; 0% DMSO wells, 100% maximal acetylcholine response | 0.19% of 360,000 active;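 active = activation above the run's mean over test compounds plus 3 SD, cut at about 23% in these data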;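 note: signal is peak over basal fluorescence ratio across the kinetic read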
# Active calls of the source: *; . = no result shown. A selection: hits, their analogues and other compounds. The true share with any hit is near 1.8%.
SMILES,M4 ag,M4 antag,CHRM4 PAM,CHRM5 PAM,M5 antag,CHRM5 agonist
COc1cccc(-n2c(SCC(=O)NCc3ccco3)nnc2-c2c[nH]c3ccccc23)c1,0,-16,9,-3,3,0
Cc1cccc(CS(=O)(=O)c2nnc([C@H](Cc3ccccc3)NC(=O)OC(C)(C)C)o2)c1,7,67*,-16,1,8,3
CN1C2CC(OC(=O)C(CO)c3ccccc3)CC1C1OC12 (stereo unspecified),1,99*,-17,.,.,.
Cc1cccc(NC(=S)NC2CCN(Cc3ccccc3)CC2)c1C,5,5,24*,9,-7,0
OCCC1CN(Cc2nc(-c3ccccc3)cs2)CCN1C1CCCC1 (stereo unspecified),1,53*,-57,-9,11,-14
N#C/C(=N\Nc1ccc(S(=O)(=O)N2CCCCCC2)cc1)C(N)=S,12,-5,-7,-17,30*,4
CCN(CC)c1ccc(/C=C(/C#N)C(=O)NCc2ccccc2)o1,13,8,-11,-18,9,30*
COC(=O)C12OCC34C(CC5C(C)=C(O)C(=O)CC5(C)C3C(O)C1O)OC(=O)C(OC(=O)C=C(C)C)C24 (stereo unspecified),0,-11,1,6,-1,5
CCN1CCN(C(=O)c2cc(COc3ccc4ncccc4c3)on2)CC1,12,8,0,-13,5,8
C=CCN(CC=C)C(=O)C1c2ccccc2Oc2ccccc21,-2,-4,5,-1,-2,-2
O=C1NCC(COCC2CC=CCC2)O1 (stereo unspecified),2,17,28*,4,-1,2
O=C(NCc1ccccc1)C(c1cc2ccccc2o1)n1c(=O)c(-c2cc3ccccc3[nH]2)nc2ccccc21 (stereo unspecified),5,-11,17,4,-2,5
COCCN(C(=O)CCl)C(C(=O)NC1CCCCC1)c1ccccc1C (stereo unspecified),-1,14,-12,1,-1,-3
COc1ccc(S(=O)(=O)N2CCCC(C(=O)NC3CC3)C2)cc1Cl (stereo unspecified),1,-21,2,-3,14,-2
O=C(NCc1cccnc1)NC1(C(F)(F)F)Oc2ccccc2O1,0,-3,-1,40*,-15,-7
O=C(Nc1ccc(Cl)c([N+](=O)[O-])c1)C(Sc1ccccc1)c1ccccc1 (stereo unspecified),7,26,-28,-19,30*,0
O=C(c1ccc(NS(=O)(=O)c2ccc(F)cc2)cc1)N1CCCCCC1,3,13,-10,1,-8,2
CC(=O)Nc1ccc(S(=O)(=O)N(C)CC(=O)OCC(=O)Nc2cccnc2Cl)cc1,1,27*,43*,-1,5,4
CC(=O)Nc1ccc(NC(=O)c2cc[n+]([O-])cc2)cc1,1,4,-7,-6,29*,-3
CC1CCN(C(=O)COC(=O)/C=C/c2ccco2)CC1,1,-28,22,-3,11,0
C[C@@H]1CCCCO[C@H](CN(C)S(=O)(=O)c2cn(C)cn2)[C@H](C)CN([C@@H](C)CO)C(=O)c2cc(NC(=O)c3ccccc3)ccc2O1,0,0,3,1,9,1
CN(CC(=O)N/N=C/c1ccc(F)cc1)S(=O)(=O)c1ccccc1,2,10,-1,1,3,1
O=C(Nc1ccccc1N1CCCC1)c1ccc([N+](=O)[O-])cc1Cl,1,-16,25*,9,-15,-4
Nn1c(SCc2cccc(F)c2)nnc1-c1cccnc1,18,-1,-13,-18,15,1
CCC(c1nnnn1-c1ccc(OC)cc1)N1CCN(C/C=C/c2ccccc2)CC1 (stereo unspecified),6,-18,-5,-17,14,-7
O=[N+]([O-])c1ccccc1CN1CCN(S(=O)(=O)Cc2ccccc2)CC1,2,0,15,2,5,-2
CCn1c(=O)n(CCc2ccccc2)c(=O)c2c3c(sc21)CCCC3,-1,-2,3,-1,1,-2

# Compound activity (PubChem)
